PP1 inh = PP1-alpha (human) inhibition in PP5 counter-screen; P62136; purified PP1alpha, OMFP fluorescence; inhibition, % at 6.7 µM; 320,000 tested, 0.9% active; AID 2235;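 active = inhibition above the mean inhibition of all tested compounds plus 3 SD, computed separately for each screening campaign, cut at about 15% in these data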
Scp-1 inhibitor = inhibitors of human Scp-1 phosphatase; Q9GZU7; Recombinant Scp1, phosphopeptide, malachite green phosphate absorbance; inhibition, % at 20 µM; 340,000 tested, 0.88% active;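 active = inhibition above about 50% at 20 µM, limit read from the data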
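Test system – truncated SCP-1 phosphatase (76-261aa) · Reagent – Phosphorylated 17-residue peptide substrate · Incubation – 45 min room-temperature reaction, 5 min colour, 30 min stabiliser · Detection – colorimetric phosphate reagent with accelerator and stabiliser, absorbance at 630 nm · Measure – % inhibition at 20 µM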
PP5 inh = inhibitors of human protein phosphatase 5 (PP5); P53041; purified PP5c, OMFP substrate fluorescence; 320,000 tested, 0.18% active; inhibition, % at 6.7 µM;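 active = inhibition above the campaign's mean inhibition across all tested compounds plus 3 SD, cut at about 9.5% in these data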
Target sequence (P53041 whole entry, looked up): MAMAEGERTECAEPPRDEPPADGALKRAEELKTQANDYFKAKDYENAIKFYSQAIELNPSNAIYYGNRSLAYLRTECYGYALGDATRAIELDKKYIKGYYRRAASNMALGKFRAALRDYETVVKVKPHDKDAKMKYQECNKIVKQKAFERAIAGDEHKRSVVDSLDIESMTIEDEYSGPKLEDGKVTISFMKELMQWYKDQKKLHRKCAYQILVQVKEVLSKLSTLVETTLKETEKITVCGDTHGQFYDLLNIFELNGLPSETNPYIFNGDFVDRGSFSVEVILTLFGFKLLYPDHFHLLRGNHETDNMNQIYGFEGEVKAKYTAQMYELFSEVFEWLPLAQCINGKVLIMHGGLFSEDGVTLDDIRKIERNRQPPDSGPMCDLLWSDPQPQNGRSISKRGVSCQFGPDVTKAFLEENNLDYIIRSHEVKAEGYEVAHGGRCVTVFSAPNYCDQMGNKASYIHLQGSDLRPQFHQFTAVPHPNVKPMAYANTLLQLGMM
STEP inh = STEP (human) phosphatase inhibition | P54829 | recombinant STEP, OMFP fluorogenic substrate, fluorescence | inhibition, % at 20 µM | 360,000 tested, 0.25% active | AID 588621;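 active = inhibition at 20 µM, scaled per plate between control wells, above about 37%, limit read from the data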
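System: isolated STEP enzyme; schedule: 20 min enzyme reaction at room temperature, protected from light; medium: Bis-Tris buffer pH 6.0, 2.5 mM DTT, 0.005% Tween 20; signal: fluorescence, 480/540 nm; dosing: single compound dose of 20 µM, 1% DMSO final; also added: OMFP substrate, 25 µM final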
LMPTP inh = blocks human LMPTP phosphatase; inhibition, % at 20 µM; 360,000 tested, 0.22% active; P24666; recombinant LMPTP-A, OMFP fluorogenic substrate, fluorescence intensity;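 active = compounds that cut the enzyme signal by at least half of the control window in the single-dose screen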
Target sequence (P24666 whole entry, looked up): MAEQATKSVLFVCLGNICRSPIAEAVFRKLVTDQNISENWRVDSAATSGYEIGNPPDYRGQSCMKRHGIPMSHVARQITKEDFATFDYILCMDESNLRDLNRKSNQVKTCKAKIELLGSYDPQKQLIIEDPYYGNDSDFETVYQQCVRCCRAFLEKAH
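Test system: LMPTP-A phosphatase enzyme; input: 0.625 nM LMPTP-A final; reagent: OMFP substrate, 400 µM final; compound dosing: 20 µM single dose, 3% DMSO; incubation: 50 min dark incubation at room temperature; measured by: endpoint fluorescence intensity from OMFP dephosphorylation; measure: % inhibition relative to no-enzyme and uninhibited control wells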
Scp1 confirm = confirmation of human Scp-1 phosphatase inhibitors | shares compounds with Scp-1 inhibitor | 2,500 tested, 61% active | inhibition, % at 20 µM | recombinant SCP-1 catalytic domain, phosphate release, malachite green absorbance | AID 540281
Scp-1 MG ctr = interferes with malachite green readout, flagging false Scp-1 hits | shares compounds with Scp-1 inhibitor | Colorimetric interference counterscreen, malachite green absorbance 630 nm | apparent inhibition (interference), % at 20 µM | 2,500 tested, under 10 active;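 note: compounds added after enzyme reaction finished so only phosphate colour detection is probed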
Scp-1 Tm shift = validation of human Scp-1 inhibitors by thermal shift binding; shares compounds with Scp-1 inhibitor; Recombinant SCP1, Sypro Orange thermal shift Tm; thermal shift relative to vanadate control, % at 40 µM; 1,500 tested, 25% active;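 active = substances whose mean melting-temperature shift, as a percentage of the reference inhibitor's shift, reaches about 5.3%, limit read from the data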
Large screens that a line does not name were inactive (follow-up assays come after a bar, where shown). Only some compounds are listed: those with a hit (about 1.9% of all), similar ones and a draw of the others.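 Rule for the calls, unless noted: active = inhibition of at least 30% at 20 µM; inactive = the rest.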

O=C(COc1ccc(Cl)cc1)N1CCN(C(=O)c2cccs2)CC1	none
O=C(O)C1CCCCC1C(=O)Nc1ccc(Cl)cc1Cl (stereo not drawn)	none
CSC1=N/C(=C\c2ccc(Br)o2)C(=O)S1	Scp-1 inhibitor 83.7 | Scp1 confirm 53.5 | Scp-1 MG ctr inactive | Scp-1 Tm shift inactive
O=C(O)C1C2C=CC(C2)C1C(=O)Nc1cccc(Cl)c1 (stereo not drawn)	none
C[C@H](CO)N1C[C@H](C)[C@@H](CN(C)Cc2ccc(C(=O)O)cc2)Oc2c(NS(=O)(=O)c3cccs3)cccc2C1=O	Scp-1 inhibitor 50.4 (no result: PP1 inh, PP5 inh) | Scp1 confirm inactive | Scp-1 MG ctr inactive
CCOc1ccc(S(=O)(=O)NCC(c2ccc3c(c2)OCO3)N2CCN(C)CC2)cc1 (stereo not drawn)	none
CC[n+]1c(/C=C/Nc2ccccc2)oc2ccccc21	Scp-1 inhibitor 99 | Scp1 confirm inactive | Scp-1 MG ctr inactive
O=C1CC(=O)NC(SCC(=O)Nc2ccccc2[N+](=O)[O-])=N1	Scp-1 inhibitor 77 | Scp1 confirm 67 | Scp-1 MG ctr inactive | Scp-1 Tm shift 13
Cc1ccc(C(=O)Nc2ccc(N3CCN(C(=O)c4ccco4)CC3)cc2)c(Cl)c1	Scp-1 inhibitor 68.1 | Scp1 confirm inactive | Scp-1 MG ctr inactive
Cc1cc(N2C(=O)C(O)=C(C(=O)c3ccc(C)o3)C2c2cccc(Cl)c2)no1 (stereo not drawn)	none (no result: PP1 inh, Scp-1 inhibitor, PP5 inh)
O=C(Cc1ccccc1)NN1C(=O)c2ccccc2C1=O	none
O=C(CCCCCCCC(=O)NNC(=O)Nc1ccccc1)NNC(=O)Nc1ccccc1	Scp-1 inhibitor 73 | Scp1 confirm 65 | Scp-1 MG ctr inactive | Scp-1 Tm shift inactive
CC(C)NC(=O)N(C)C[C@H]1Oc2ccc(NS(=O)(=O)c3cn(C)cn3)cc2C(=O)N([C@H](C)CO)C[C@@H]1C	Scp-1 inhibitor 82 (no result: PP1 inh, PP5 inh) | Scp1 confirm inactive | Scp-1 MG ctr inactive
O=C(Nc1ccc2c(c1)C(=O)NC2=O)c1cccc(C(F)(F)F)c1	Scp-1 inhibitor 88 | Scp1 confirm 53 | Scp-1 MG ctr inactive | Scp-1 Tm shift inactive
CCOC(=O)c1nn(-c2ccccc2)cc1O	none
O=c1cc(CN2CCCCC2)c2ccccc2o1	none (no result: PP1 inh, Scp-1 inhibitor, PP5 inh)
O=C(Nc1ccccc1F)c1cc(-c2ccco2)nc2ccccc12	Scp-1 inhibitor 68 | Scp1 confirm 51 | Scp-1 MG ctr inactive | Scp-1 Tm shift inactive
Cc1noc(C)c1C(=O)Nc1c(F)cc(F)cc1Br	none
COCCCn1nnnc1SCC(=O)Nc1nc(C)c(C)s1	Scp-1 inhibitor 52 | Scp1 confirm inactive | Scp-1 MG ctr inactive
CN(Cc1cccs1)C(=O)CN1CCN(S(=O)(=O)c2ccc3c(c2)OCCCO3)CC1	none (no result: PP1 inh, PP5 inh)
O=C(CN1C(=O)c2ccccc2C1=O)NN1C(=O)c2ccccc2C1=O	Scp-1 inhibitor 56 | Scp1 confirm inactive | Scp-1 MG ctr inactive
N#Cc1ccccc1N1CCN(C(=O)c2ccc(NC(=O)c3ccc(Br)o3)cc2)CC1	Scp-1 inhibitor 60 | Scp1 confirm 73 | Scp-1 MG ctr inactive | Scp-1 Tm shift inactive
CC(C)N1CCC1(C)C(=O)Nc1ccc2scnc2c1 (stereo not drawn)	none (no result: PP1 inh, Scp-1 inhibitor, PP5 inh)
O=C(NCc1cccc(CNC(=O)C(=O)NCc2ccco2)c1)C(=O)NCc1ccco1	Scp-1 inhibitor 91, LMPTP inh 56 | Scp1 confirm 65 | Scp-1 MG ctr inactive | Scp-1 Tm shift inactive
C=C1c2cccc(OC)c2O[C@H](C(=O)OCC)[C@@H]1CC(CC)CCCC (stereo partly drawn)	Scp-1 inhibitor 94.2 (no result: PP1 inh, PP5 inh) | Scp1 confirm 34.2 | Scp-1 MG ctr inactive | Scp-1 Tm shift inactive
CCOCCCNC(=O)C1CC(=O)N(CCc2ccccc2)C1 (stereo not drawn)	none
CC(=O)c1ccc(N2CCN(S(=O)(=O)c3ccc(-c4cnc(C5CC5)o4)cc3)CC2)cc1	none
COc1ccc(OCC(O)CN2CCCCC2)cc1 (stereo not drawn)	none
O=c1c2c([nH]c3ccc(Br)cc13)CCCC2	none
Clc1ccc(-c2c[n+]3c(n2-c2ccccc2)SCC3)cc1	none
Cc1ccc(S(=O)(=O)Cc2ccc(C(=O)N3CCc4ccccc4C3)o2)cc1	Scp-1 inhibitor 75.5 | Scp1 confirm 54.1 | Scp-1 MG ctr inactive | Scp-1 Tm shift inactive
COc1cc(C(=O)NCc2cccnc2)ccc1OCC(=O)Nc1cccc(C(F)(F)F)c1	none
N#C/C(=C\c1ccc(O)c(O)c1)C(=O)c1ccc(O)c(O)c1	none
CCOc1ccc(OCCCC(=O)N2CCN(S(=O)(=O)c3ccc(Cl)cc3)CC2)cc1	Scp-1 inhibitor 56 | Scp1 confirm 79 | Scp-1 MG ctr inactive | Scp-1 Tm shift inactive
COc1ccc(/C=C/C(=O)NC(=S)NNC(=O)c2cnccn2)cc1	none
Cc1cc(NC(=O)CSCC(=O)N(c2cccc(Cl)c2)C(C(=O)NC2CCCCC2)c2ccc(O)c(O)c2)no1 (stereo not drawn)	Scp-1 inhibitor 50 | Scp1 confirm inactive | Scp-1 MG ctr inactive
O=C(COC(=O)Cc1cccc(C(F)(F)F)c1)NCc1ccco1	Scp-1 inhibitor 77 | Scp1 confirm 68 | Scp-1 MG ctr inactive | Scp-1 Tm shift inactive
COc1cc(/C=C2/SC(=Nc3ccc(O)cc3)NC2=O)cc(OC)c1O	none
C(#Cc1ccccc1)C[N+]1(CC#Cc2ccccc2)CCCC1	none
O=C(NNC(=O)c1ccccc1-c1ccccc1C(=O)O)c1ccccc1	none
Cc1ccc(/C=C2/SC(=Nc3ccc(F)cc3)NC2=O)s1	none
COc1cccc(-c2cnc(C(O)c3ccc(Cl)cc3)[nH]2)c1 (stereo not drawn)	none (no result: PP1 inh, Scp-1 inhibitor, PP5 inh)
O=C(CSc1nnc(-c2ccncc2)n1-c1ccccc1)N1CCN(c2ccc(Cl)cc2)CC1	Scp-1 inhibitor 98.1 | Scp1 confirm inactive | Scp-1 MG ctr inactive
CC(C[N+](C)(C)C)OC(=O)C1(c2ccccc2)CCCC1 (stereo not drawn)	Scp-1 inhibitor 63 | Scp1 confirm inactive | Scp-1 MG ctr inactive
COC(=O)C1=C(C(=O)OC)C2(OC1c1ccccc1C)C(=O)c1ccccc1C2=O (stereo not drawn)	Scp-1 inhibitor 56.4 | Scp1 confirm inactive | Scp-1 MG ctr inactive
Nc1cc2c(cc1[N+](=O)[O-])OCO2	Scp-1 inhibitor 58 | Scp1 confirm 58 | Scp-1 MG ctr inactive | Scp-1 Tm shift inactive
O=C(CCc1ccccc1)NNC(=O)Nc1ccccc1	none
